Calls of active or inactive are those of the source. No cut-off for these calls is given here.
Experiments:
[1] = target: Ubiquitin carboxyl-terminal hydrolase 8 (Homo sapiens) (UniProt P40818); assay: Inhibition of N-terminal His6-tagged full length recombinant human USP8 assessed as reduction in cleavage of luminescent substrate Ub-AML at 100 uM
How it was run: (§1)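 Purified recombinant DUBs assayed with Ub-AML as luminescent substrate, using the Glo reagent protocol and read on a microplate luminometer.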

[2] = target: Ubiquitin carboxyl-terminal hydrolase 14 (Homo sapiens) (UniProt P54578); assay: Inhibition of USP14 in human HeLa crude cell extracts assessed as induction of formation of high molecular weight complexes with USP14 at 10 uM incubated for 2 hrs in presence of glutathione by immunoblot analysis; format: cell-free
Chain of Ubiquitin carboxyl-terminal hydrolase 14 (Homo sapiens) (P54578 whole entry): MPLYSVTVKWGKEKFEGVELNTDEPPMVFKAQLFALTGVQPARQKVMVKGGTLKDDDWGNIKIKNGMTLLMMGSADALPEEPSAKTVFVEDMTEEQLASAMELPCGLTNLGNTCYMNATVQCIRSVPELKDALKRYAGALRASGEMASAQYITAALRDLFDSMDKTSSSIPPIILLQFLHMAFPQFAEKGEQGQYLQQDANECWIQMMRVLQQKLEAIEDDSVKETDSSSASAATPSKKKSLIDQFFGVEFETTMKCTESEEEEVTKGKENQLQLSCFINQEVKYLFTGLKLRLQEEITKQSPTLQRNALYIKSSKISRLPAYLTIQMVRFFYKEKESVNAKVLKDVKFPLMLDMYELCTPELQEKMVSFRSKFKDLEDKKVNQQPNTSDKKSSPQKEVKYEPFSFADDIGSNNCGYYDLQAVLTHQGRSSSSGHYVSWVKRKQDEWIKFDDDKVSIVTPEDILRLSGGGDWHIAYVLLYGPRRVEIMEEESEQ

[3] = target: T1, Ubiquitin carboxyl-terminal hydrolase isozyme L5 (Homo sapiens) (UniProt Q9Y5K5); assay: Inhibition of UCH-37 in intact human HeLa cells assessed as induction of formation of high molecular weight complexes with USP14 at 10 uM incubated for 2 hrs by immunoblot analysis; format: cell-based
T1 sequence (whole entry): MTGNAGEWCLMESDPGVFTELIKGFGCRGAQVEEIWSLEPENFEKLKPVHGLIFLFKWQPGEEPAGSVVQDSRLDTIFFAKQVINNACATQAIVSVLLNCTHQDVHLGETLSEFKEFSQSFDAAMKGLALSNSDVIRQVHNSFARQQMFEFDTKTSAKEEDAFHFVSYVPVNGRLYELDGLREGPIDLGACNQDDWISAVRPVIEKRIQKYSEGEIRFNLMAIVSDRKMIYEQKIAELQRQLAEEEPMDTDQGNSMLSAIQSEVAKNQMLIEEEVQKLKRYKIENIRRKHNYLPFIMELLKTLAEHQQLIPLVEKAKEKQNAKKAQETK
How it was run: (§2)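 Intact HeLa cells (DMEM, 10% FBS, about 80% confluent) treated 2 h with vehicle or 10 μM compound, with or without 10 mM DTT or 10 mM GSH. Cells washed in cold PBS and lysed in RIPA with protease and phosphatase inhibitors. High-MW species detected by SDS-PAGE immunoblot; shorter exposures served as loading control.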

[4] = target: Ubiquitin carboxyl-terminal hydrolase 14 (Homo sapiens) (UniProt P54578); assay: Inhibition of USP14 in intact human HeLa cells assessed as induction of formation of high molecular weight complexes with USP14 at 10 uM in presence of glutathione incubated for 2 hrs by immunoblot analysis; format: cell-based; how it was run: as §2
[5] = target: T1, Ubiquitin carboxyl-terminal hydrolase isozyme L5 (Homo sapiens); assay: Inhibition of UCH-37 in intact human HeLa cells assessed as induction of formation of high molecular weight complexes with USP14 at 10 uM incubated for 2 hrs in presence of dithiothreitol by immunoblot analysis; format: cell-based; how it was run: as §2
SiHa = assay: Cytotoxicity in human SiHa cells assessed as reduction in cell viability incubated for 72 hrs Cell-titer Glo reagent based assay; format: functional
How it was run: (§3)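 Tumor lines grown at 37 °C, 5% CO2 with 10% FBS (DMEM for HeLa and SiHa; RPMI for HCT116) and exposed to compound for 72 h. Viability read by CellTiter Glo luminescence; IC50 derived from n=6.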

Anamorsin (Homo sapiens) = Anamorsin (Homo sapiens) (UniProt Q6FI81); assay: Inhibition of CIAPIN1 in human KMS11 cells assessed as […] depletion of stable CIAPIN1 levels at 1 to 10 uM incubated for 6 hrs by immunoblot analysis; format: cell-based
Chain of Anamorsin (Homo sapiens) (Q6FI81 whole entry): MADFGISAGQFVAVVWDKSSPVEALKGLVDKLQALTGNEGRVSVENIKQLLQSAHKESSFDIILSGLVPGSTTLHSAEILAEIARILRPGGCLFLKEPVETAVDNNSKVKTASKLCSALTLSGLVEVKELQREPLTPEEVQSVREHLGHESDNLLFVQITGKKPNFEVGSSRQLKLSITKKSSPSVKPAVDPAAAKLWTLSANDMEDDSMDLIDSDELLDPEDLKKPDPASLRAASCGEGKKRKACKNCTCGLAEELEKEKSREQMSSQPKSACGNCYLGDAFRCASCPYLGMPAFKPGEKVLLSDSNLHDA

HeLa [6] = assay: Inhibition of deubiquitinase in human HeLa cell extracts assessed as decrease in global DUB activity at 50 uM using luminescent substrate Ub-AML; format: cell-free
How it was run: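 HeLa crude extracts used as the DUB source, prepared as for the ABP assays. Global DUB activity read by luminescence with Ub-AML substrate, using the Glo reagent protocol.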

HeLa [7] = assay: Inhibition of deubiquitinase in human HeLa cell extracts assessed as induction of accumulation of high molecular weight mTOR proteins at 10 uM incubated for 2 hrs by immunoblot analysis; format: cell-free
HUVEC = assay: Cytotoxicity in human HUVEC cells assessed as reduction in cell viability incubated for 72 hrs Cell-titer Glo reagent based assay
How it was run: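 Endothelial HUVECs (EGM-2, 10% FBS) exposed to compound for 72 h, n=6. Viability read as CellTiter Glo luminescence and IC50 derived.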

KMS-11 = assay: Cytotoxicity in human KMS11 cells assessed as reduction in cell viability at 1 to 10 uM incubated for 16 hrs in presence of GSH by Alamar blue assay; format: functional, cell-based
How it was run: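 KMS11 seeded at 80,000/well, treated with 1 or 10 µM compound with or without 1 mM GSH for 16 h, 6 biological replicates. Alamar blue fluorescence read at 560/590 nm, normalised to DMSO control.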

HeLa [8] = assay: Inhibition of deubiquitinase in human HeLa cell extracts assessed as inhibition of HA-Ub-C2Br probe labeling at 1 to 100 uM incubated for 30 mins by immunoblot analysis; format: cell-free
[9] = target: Ubiquitin carboxyl-terminal hydrolase 7 (Homo sapiens) (UniProt Q93009); assay: Inhibition of N-terminal His6-tagged full length recombinant human USP7 assessed as reduction in cleavage of luminescent substrate Ub-AML at 100 uM; how it was run: as §1
HeLa [10] = assay: Inhibition of deubiquitinase in human HeLa cell extracts assessed as induction of accumulation of high molecular weight ubiquitylated proteins at 10 uM incubated for 2 hrs by immunoblot analysis; format: cell-free
[11] = target: Ubiquitin carboxyl-terminal hydrolase BAP1 (Homo sapiens) (UniProt Q92560); assay: Inhibition of His6-tagged recombinant human BAP1 assessed as reduction in cleavage of luminescent substrate Ub-AML at 100 uM; how it was run: as §1
Chain of Ubiquitin carboxyl-terminal hydrolase BAP1 (Homo sapiens) (Q92560 whole entry, the tested form may be a part): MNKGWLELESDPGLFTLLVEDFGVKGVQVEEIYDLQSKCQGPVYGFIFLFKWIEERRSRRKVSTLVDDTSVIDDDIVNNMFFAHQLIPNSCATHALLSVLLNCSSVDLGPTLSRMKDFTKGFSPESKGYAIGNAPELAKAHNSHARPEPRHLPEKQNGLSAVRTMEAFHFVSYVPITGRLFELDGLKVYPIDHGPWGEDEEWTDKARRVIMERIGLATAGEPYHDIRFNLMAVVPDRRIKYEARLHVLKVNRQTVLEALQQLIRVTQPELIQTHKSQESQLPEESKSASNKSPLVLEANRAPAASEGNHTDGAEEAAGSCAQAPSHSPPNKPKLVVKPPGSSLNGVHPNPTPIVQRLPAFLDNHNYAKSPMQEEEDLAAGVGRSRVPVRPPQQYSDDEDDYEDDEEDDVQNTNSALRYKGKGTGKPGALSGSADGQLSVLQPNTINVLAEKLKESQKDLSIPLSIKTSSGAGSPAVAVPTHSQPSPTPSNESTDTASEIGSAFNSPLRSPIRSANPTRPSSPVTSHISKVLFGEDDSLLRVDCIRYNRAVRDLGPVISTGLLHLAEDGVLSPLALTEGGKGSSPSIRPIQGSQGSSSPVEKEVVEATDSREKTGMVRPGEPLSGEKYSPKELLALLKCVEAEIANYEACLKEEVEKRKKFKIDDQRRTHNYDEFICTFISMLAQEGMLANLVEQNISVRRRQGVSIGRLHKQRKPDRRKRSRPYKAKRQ

[12] = target: Tumor necrosis factor alpha-induced protein 3 (Homo sapiens) (UniProt P21580); assay: Inhibition of A20 catalytic domain (unknown origin) assessed as reduction in cleavage of luminescent substrate Ub-AML at 100 uM; how it was run: as §1
Chain of Tumor necrosis factor alpha-induced protein 3 (Homo sapiens) (P21580 whole entry, the tested form may be a part): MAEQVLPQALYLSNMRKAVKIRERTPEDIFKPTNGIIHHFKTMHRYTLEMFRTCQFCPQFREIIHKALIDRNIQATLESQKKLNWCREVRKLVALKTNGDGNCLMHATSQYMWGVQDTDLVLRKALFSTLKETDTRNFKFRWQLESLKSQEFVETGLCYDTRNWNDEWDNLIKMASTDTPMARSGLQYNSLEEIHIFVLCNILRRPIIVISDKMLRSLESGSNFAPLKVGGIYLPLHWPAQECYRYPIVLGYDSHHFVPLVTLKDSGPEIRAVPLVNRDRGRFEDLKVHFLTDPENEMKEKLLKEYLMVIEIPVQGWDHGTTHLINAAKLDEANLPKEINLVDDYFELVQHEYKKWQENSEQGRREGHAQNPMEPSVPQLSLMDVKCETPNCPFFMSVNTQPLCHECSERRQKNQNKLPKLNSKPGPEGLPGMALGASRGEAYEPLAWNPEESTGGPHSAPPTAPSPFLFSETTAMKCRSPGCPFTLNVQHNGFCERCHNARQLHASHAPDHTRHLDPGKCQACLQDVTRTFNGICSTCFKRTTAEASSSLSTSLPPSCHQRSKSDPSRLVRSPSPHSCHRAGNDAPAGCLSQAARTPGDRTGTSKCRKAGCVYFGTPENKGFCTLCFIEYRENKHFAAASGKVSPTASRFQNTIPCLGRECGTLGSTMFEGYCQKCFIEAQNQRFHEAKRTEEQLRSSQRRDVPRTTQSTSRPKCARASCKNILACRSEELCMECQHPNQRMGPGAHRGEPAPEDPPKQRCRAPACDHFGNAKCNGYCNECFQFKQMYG

Ataxin-3 (Homo sapiens) = Ataxin-3 (Homo sapiens) (UniProt P54252); assay: Inhibition of human recombinant Ataxin-3 assessed as reduction in cleavage of luminescent substrate Ub-AML at 100 uM; how it was run: as §1
Chain of Ataxin-3 (Homo sapiens) (P54252 whole entry): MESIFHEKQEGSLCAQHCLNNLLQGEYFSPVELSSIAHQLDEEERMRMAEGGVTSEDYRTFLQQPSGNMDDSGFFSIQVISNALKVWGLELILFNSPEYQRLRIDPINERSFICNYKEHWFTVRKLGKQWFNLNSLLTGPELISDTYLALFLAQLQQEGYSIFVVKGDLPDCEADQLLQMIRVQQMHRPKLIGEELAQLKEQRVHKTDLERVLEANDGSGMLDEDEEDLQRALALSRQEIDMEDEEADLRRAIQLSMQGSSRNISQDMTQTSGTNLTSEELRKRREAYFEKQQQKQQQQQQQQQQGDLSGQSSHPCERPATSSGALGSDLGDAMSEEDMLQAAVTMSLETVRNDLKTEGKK

[13] = target: Ubiquitin carboxyl-terminal hydrolase isozyme L1 (Homo sapiens) (UniProt P09936); assay: Inhibition of human recombinant UCHL1 assessed as reduction in cleavage of luminescent substrate Ub-AML at 100 uM; how it was run: as §1
Chain of Ubiquitin carboxyl-terminal hydrolase isozyme L1 (Homo sapiens) (P09936 whole entry, looked up): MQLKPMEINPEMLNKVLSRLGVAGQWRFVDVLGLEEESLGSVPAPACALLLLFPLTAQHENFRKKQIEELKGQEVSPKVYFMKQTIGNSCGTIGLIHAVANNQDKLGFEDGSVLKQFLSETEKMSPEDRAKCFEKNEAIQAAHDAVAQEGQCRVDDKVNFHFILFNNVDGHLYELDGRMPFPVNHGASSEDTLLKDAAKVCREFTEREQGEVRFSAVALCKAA

[14] = target: T1, Ubiquitin carboxyl-terminal hydrolase isozyme L5 (Homo sapiens); assay: Inhibition of UCH-37 in human HeLa crude cell extracts assessed as induction of formation of high molecular weight complexes with […] at 10 uM incubated for 2 hrs in presence of dithiothreitol by immunoblot analysis; format: cell-free
HeLa [15] = assay: Inhibition of deubiquitinase in human HeLa cell extracts assessed as increase in high molecular weight protein complexes at 10 uM incubated for 2 hrs by SDS-PAGE and Coomassie Blue staining based method; format: cell-free
[16] = target: Ubiquitin carboxyl-terminal hydrolase 14 (Homo sapiens) (UniProt P54578); assay: Inhibition of USP14 in human HeLa crude cell extracts assessed as induction of formation of high molecular weight complexes with USP14 at 10 uM incubated for 2 hrs in presence of dithiothreitol by immunoblot analysis; format: cell-free
HeLa [17] = assay: Inhibition of deubiquitinase in human HeLa cell extracts assessed as induction of accumulation of high molecular weight ubiquitylated proteins at 10 uM incubated for 2 hrs in presence of GSH by immunoblot analysis; format: cell-free
HeLa [18] = assay: Cytotoxicity in human HeLa cells assessed as reduction in cell viability incubated for 72 hrs Cell-titer Glo reagent based assay; format: functional; how it was run: as §3
[19] = target: Ubiquitin carboxyl-terminal hydrolase 2 (Homo sapiens) (UniProt O75604); assay: Inhibition of N-terminal His6-tagged […] recombinant human USP2 catalytic domain assessed as reduction in cleavage of luminescent substrate Ub-AML at 100 uM; how it was run: as §1
Chain of Ubiquitin carboxyl-terminal hydrolase 2 (Homo sapiens) (O75604 whole entry, the tested form may be a part): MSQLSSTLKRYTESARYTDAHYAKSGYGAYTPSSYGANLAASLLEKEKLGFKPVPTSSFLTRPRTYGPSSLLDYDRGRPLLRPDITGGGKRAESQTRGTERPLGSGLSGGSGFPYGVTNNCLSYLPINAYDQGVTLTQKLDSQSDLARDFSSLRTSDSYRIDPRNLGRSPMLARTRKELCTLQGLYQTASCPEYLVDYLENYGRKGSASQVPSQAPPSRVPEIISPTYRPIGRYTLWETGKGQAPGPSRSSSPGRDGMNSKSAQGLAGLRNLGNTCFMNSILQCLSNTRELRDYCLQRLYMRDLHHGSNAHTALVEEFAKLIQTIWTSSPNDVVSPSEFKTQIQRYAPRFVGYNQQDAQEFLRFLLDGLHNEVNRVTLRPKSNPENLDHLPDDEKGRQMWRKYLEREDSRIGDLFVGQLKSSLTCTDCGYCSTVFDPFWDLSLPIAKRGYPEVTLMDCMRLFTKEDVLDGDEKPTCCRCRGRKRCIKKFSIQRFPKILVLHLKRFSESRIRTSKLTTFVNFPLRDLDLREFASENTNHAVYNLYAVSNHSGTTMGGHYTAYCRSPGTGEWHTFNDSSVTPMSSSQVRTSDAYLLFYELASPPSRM

Chain of Ubiquitin carboxyl-terminal hydrolase 8 (Homo sapiens) (P40818 whole entry): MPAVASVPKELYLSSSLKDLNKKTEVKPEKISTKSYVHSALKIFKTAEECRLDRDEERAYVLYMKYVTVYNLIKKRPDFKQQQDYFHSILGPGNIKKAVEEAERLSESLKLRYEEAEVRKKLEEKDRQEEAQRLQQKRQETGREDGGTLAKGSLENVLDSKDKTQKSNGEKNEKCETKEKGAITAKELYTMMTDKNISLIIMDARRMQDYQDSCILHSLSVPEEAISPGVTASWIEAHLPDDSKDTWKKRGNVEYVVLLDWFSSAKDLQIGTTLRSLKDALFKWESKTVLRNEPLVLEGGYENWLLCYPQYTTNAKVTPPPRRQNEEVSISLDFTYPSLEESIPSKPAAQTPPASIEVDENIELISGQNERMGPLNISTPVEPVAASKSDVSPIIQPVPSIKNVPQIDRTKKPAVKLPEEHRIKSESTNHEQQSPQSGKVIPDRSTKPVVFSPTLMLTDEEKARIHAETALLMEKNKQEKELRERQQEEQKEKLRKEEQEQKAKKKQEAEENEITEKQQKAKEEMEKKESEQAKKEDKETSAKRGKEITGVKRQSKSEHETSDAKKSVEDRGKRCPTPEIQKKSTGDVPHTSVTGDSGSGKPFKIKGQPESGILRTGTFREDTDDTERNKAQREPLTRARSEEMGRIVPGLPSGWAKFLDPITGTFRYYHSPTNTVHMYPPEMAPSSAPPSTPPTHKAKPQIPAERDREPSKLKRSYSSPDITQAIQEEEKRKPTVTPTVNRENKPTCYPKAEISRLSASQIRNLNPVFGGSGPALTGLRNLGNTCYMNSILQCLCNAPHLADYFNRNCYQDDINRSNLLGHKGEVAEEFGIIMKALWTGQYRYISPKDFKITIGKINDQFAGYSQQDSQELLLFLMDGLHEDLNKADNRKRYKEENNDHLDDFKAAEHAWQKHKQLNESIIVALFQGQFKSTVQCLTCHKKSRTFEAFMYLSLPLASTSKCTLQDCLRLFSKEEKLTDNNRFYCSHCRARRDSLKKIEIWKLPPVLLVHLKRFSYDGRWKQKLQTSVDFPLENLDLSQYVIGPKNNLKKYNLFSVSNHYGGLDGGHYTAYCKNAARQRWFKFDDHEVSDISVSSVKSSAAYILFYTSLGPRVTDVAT

For `C=CC(=O)N1C/C(=C\c2ccc([N+](=O)[O-])cc2)C(=O)/C(=C/c2ccc([N+](=O)[O-])cc2)C1`, the inhibition [1] was “Active”, the inhibition [2] was “inactive” and the inhibition [3] was “Active”. For the same compound, the inhibition [4] was “inactive”, the inhibition [5] was “inactive” and the Activity (SiHa) was “Active”. The inhibition (Anamorsin (Homo sapiens)) was “Active”, the inhibition (HeLa [6]) was “Active” and the inhibition (HeLa [7]) was “Active”. The Activity (HUVEC) was “Toxic”, the Activity (KMS-11) was “inactive” and the inhibition (HeLa [8]) was “Active”. The inhibition [9] was “Active”, the inhibition (HeLa [10]) was “Active” and the inhibition [11] was “Active”. The inhibition [12] was “Active”, the inhibition (Ataxin-3 (Homo sapiens)) was “Active” and the inhibition [13] was “Active”. For the same compound, the inhibition [14] was “inactive”, the inhibition (HeLa [15]) was “Active” and the inhibition [16] was “inactive”. The inhibition (HeLa [17]) was “inactive”, the Activity (HeLa [18]) was “Active” and the inhibition [19] was “Active”.

— ChEMBL document CHEMBL4354861, “Re-Evaluating the Mechanism of Action of α,β-Unsaturated Carbonyl DUB Inhibitors b-AP15 and VLX1570: A Paradigmatic Example of Unspecific Protein Cross-linking with Michael Acceptor Motif-Containing Drugs” (J Med Chem, 2020)
